In ChEMBL document CHEMBL1137404, “Enzyme specific activation of benzoquinone ansamycin prodrugs using HuCC49DeltaCH2-beta-galactosidase conjugates” (J Med Chem, 2006):
pIC50: −log10 of the molar value. Activity calls are given as the source filed them. The calls are words filed in the database; no cut-off is given here.

Experiments:
LS174T [1] = assay: Cytotoxicity against human LS174T cells by MTS assay; format: functional, cell-based
Outline: (§1)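 LS174T cells (2,000−5,000/well) grown 24 h, then given 1 h with PBS, enzyme-only staining buffer or antibody-enzyme conjugate (2 units) and washed three to five times. Compound added at 0−25 μM for 72 h.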

LS174T [2] = assay: Induction of Hsp90-mediated AKT degradation in human LS174T cells after 1 hr in presence of HuCC49deltaCH2-beta galactosidase conjugate by Western blotting; format: functional
Outline: (§2)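 LS174T cells at 50−70% confluence given 1 h with free β-galactosidase or antibody-enzyme conjugate in PBS with 2% FBS, washed, then exposed 24 h to 2 or 10 μM compound. Lysates (30 μg) run on 10% SDS-PAGE and blotted for AKT and β-actin by ECL. AKT expressed as Akt:β-actin ratio relative to control (100%).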

LS174T [3] = assay: Cytotoxicity against human LS174T cells in presence of HuCC49deltaCH2-beta galactosidase conjugate by MTS assay; format: functional, cell-based; outline: as §1
LS174T [4] = assay: Induction of Hsp90-mediated AKT degradation in human LS174T cells in absence of HuCC49deltaCH2-beta galactosidase by Western blotting at 2 uM; format: functional; outline: as §2
LS174T [5] = assay: Induction of Hsp90-mediated AKT degradation in human LS174T cells in presence of HuCC49deltaCH2-beta galactosidase conjugate by Western blotting at 10 uM; format: functional; outline: as §2
LS174T [6] = assay: Induction of Hsp90-mediated AKT degradation in human LS174T cells in absence of HuCC49deltaCH2-beta galactosidase by Western blotting at 10 uM; format: functional; outline: as §2
LS174T [7] = assay: Induction of Hsp90-mediated AKT degradation in human LS174T cells in presence of HuCC49deltaCH2-beta galactosidase conjugate by Western blotting at 2 uM; format: functional; outline: as §2

Row | Compound | pIC50 (LS174T [1]) | Activity (LS174T [2]) | pIC50 (LS174T [3]) | Activity (LS174T [4]) | Activity (LS174T [5]) | Activity (LS174T [6]) | Activity (LS174T [7])
1 | CO[C@H]1/C=C\C=C(/C)C(=O)NC2=CC(=O)C(NCCO[C@@H]3O[C@H](CO)[C@H](O)[C@H](O)[C@H]3O)=C(C[C@@H](C)C[C@H](OC)[C@H](O)[C@@H](C)/C=C(\C)[C@@H]1OC(N)=O)C2=O | < 4.60 | 70% | 5.95 | inactive | – | – | –
2 | COC1=C2C[C@@H](C)C[C@H](OC)[C@H](O)[C@@H](C)/C=C(\C)[C@H](OC(N)=O)[C@@H](OC)/C=C\C=C(/C)C(=O)NC(=CC1=O)C2=O [GELDANAMYCIN] | 6.35 | – | – | – | – | – | –
3 | CO[C@H]1/C=C\C=C(/C)C(=O)NC2=CC(=O)C(N)=C(C[C@@H](C)C[C@H](OC)[C@H](O)[C@@H](C)/C=C(\C)[C@@H]1OC(N)=O)C2=O | – | – | – | 70% | 70% | 70% | 70%
